Results from different studies.
Target: Phosphorylase b kinase gamma catalytic chain, skeletal muscle/heart isoform (PHKG1, Homo sapiens, UniProt Q16816)

Compound	effect on	technique	tested at	remaining binding
N[C@H]1CCN(c2nccc(-c3cnn4ncccc34)n2)C1	binding	–	1 µM	84%
FC(F)(F)Oc1cccc(-c2cnc3ccc(-c4ccncc4)nn23)c1	cell-free assay	competition with immobilised ligand	5 µM	43%
CCN1CCN(Cc2ccc(C(=O)Nc3ccc(C)c(Oc4ccc5c(c4)CC(=O)N5)c3)cc2C(F)(F)F)CC1	binding	competition with immobilised ligand	1 µM	100%
COc1ncc2cc3ccccc3nc2c1C#N	cell-free assay	competition with immobilised ligand	5 µM	83%
O=C(c1ccc(Nc2ncc(Cl)c(-c3cc4ccccc4s3)n2)cc1)N1CCC(N2CCCC2)CC1	binding	competition with immobilised ligand	1 µM	54%
CC(=O)C1=C(C)N(c2cccc(C(F)(F)F)c2)C(=O)N[C@@H]1c1ccc(C#N)nc1	cell-free assay	competition with immobilised ligand	1 µM	100%
F[C@@H]1CCN(c2nccc(-c3cnn4ncccc34)n2)C1	binding	–	1 µM	100%
N#CC1(c2ccccn2)CCN(Cc2cc(C(=O)N3CCCC3)c(=O)n3ccccc23)CC1	cell-free assay	competition with immobilised ligand	1 µM	100%
CN(C)c1nccc(-c2cnc3ncccn23)n1	binding	–	1 µM	100%
Cc1cnc(Nc2ccc(C(=O)N3CCC(N4CCCC4)CC3)cc2)nc1-c1cc2ccccc2s1	binding	competition with immobilised ligand	1 µM	54%
O=C(Nc1c[nH]nc1C(=O)NC1CCNCC1)c1cc(F)cc(F)c1	binding	competition with immobilised ligand	1 µM	93%
CN(C)c1nccc(-c2cnn3ncccc23)n1	binding	–	1 µM	100%
Cc1c(NC(=O)c2cc(C(N)=O)nc3cc(F)ccc23)c(C(F)(F)F)nn1Cc1ccc(C(C)(C)C)cc1	cell-free assay	competition with immobilised ligand	1 µM	100%
O=C(c1ccc(Nc2ncc(Cl)c(-c3ccc(Cl)s3)n2)cc1)N1CCC(N2CCCC2)CC1	binding	competition with immobilised ligand	1 µM	85%
O=C(NCc1ncc(C(F)(F)F)cc1Cl)c1ccc2c(c1)C1(CCS(=O)(=O)CC1)[C@@H](C1CC1)N2S(=O)(=O)c1ccc(F)cc1	cell-free assay	competition with immobilised ligand	1 µM	100%
C[C@@H]1CCN(c2nccc(-c3cnn4ncccc34)n2)C1	binding	–	1 µM	100%
CC(=O)c1c(NS(C)(=O)=O)c2cc(-c3ccc(Cl)cc3)c(-c3ccc(Cl)cc3Cl)nc2n(C)c1=O	cell-free assay	competition with immobilised ligand	1 µM	94%
CN(C)c1ncc(F)c(-c2cnn3ncccc23)n1	binding	–	1 µM	100%
O=C(O)[C@H]1[C@H](Cn2nnc3ccccc3c2=O)CC[C@@H]1C(=O)c1ccc(OCCC2CCOCC2)cc1	cell-free assay	competition with immobilised ligand	1 µM	74%
COc1cnc(Nc2cccc(S(N)(=O)=O)c2)nc1N1CCN(c2ccccc2)CC1	binding	competition with immobilised ligand	1 µM	97%
Cc1cnn2ncc(-c3ccnc(N(C)C)n3)c2c1	binding	–	1 µM	85%
CCCOc1ccc([C@@H]2[C@@H](C(=O)O)[C@H](c3ccc4c(c3)OCO4)CN2CC(=O)Nc2c(CC)cccc2CC)cc1	cell-free assay	competition with immobilised ligand	1 µM	97%
